ChEMBL document CHEMBL4364291, “Benzylideneacetone Derivatives Inhibit Osteoclastogenesis and Activate Osteoblastogenesis Independently Based on Specific Structure-Activity Relationship” (J Med Chem, 2019)
Active and inactive are the calls of the source. The rule behind the calls is not given here.

Key:
[1] = Inhibition of M-CSF/RANKL-induced osteoclast differentiation in C57BL/6 mouse bone marrow macrophage assessed as reduction in multinucleated TRAP+ cells incubated for 6 days with fresh media replacement on day 3 and measured on day 6 by TRAP staining-based microscopic analysis; format: functional, cell-based; conditions: C57BL/6, BMDM
How it was run: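 BMM came from femur and tibia marrow of 5–8-week-old male C57BL/6 mice and were purified over lymphocyte separation medium. Cells, 1 × 10^5 per well, were grown in α-MEM/10% FBS with M-CSF (60 ng/mL) and RANKL (150 ng/mL) for 6 d, medium changed day 3. Compound range was 0.01−100 μM. TRAP+ multinucleated cells were counted on day 6.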

MC3T3-E1 [2] = assay: Osteo-blastogenic activity in mouse MC3T3-E1 cells assessed as stimulation of ALP activity at 10 uM supplemented with fresh medium every 3 to 4 days and measured after 14 days relative to control; format: functional
How it was run: (§1)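 MC3T3-E1 subclone 4 osteoblastic cells were grown in α-MEM at 37 °C under 5% CO2 with compound present during differentiation. ALP activity was read 14 d after induction and expressed as % of untreated cells. Values are mean ± SD of three independent experiments.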

MC3T3-E1 [3] = assay: Osteo-blastogenic activity in mouse MC3T3-E1 cells assessed as stimulation of ALP activity at 50 uM supplemented with fresh medium every 3 to 4 days and measured after 14 days relative to control; format: functional; how it was run: as §1
BMDM [4] = assay: Inhibition of RANKL-induced osteoclastogenesis in C57BL/6 mouse bone marrow macrophages assessed as increase in NFkappaB expression at 10 uM measured over 5 days by Western blot analysis; format: functional, cell-based
How it was run: (§2)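 C57BL/6 BMM were grown with M-CSF plus RANKL over the course of osteoclastogenesis, treated at 0.5 or 10 μM. NF-κB and NFATc1 were followed by Western blot. The negative control was M-CSF only.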

BMDM [5] = assay: Inhibition of RANKL-induced osteoclastogenesis in C57BL/6 mouse bone marrow macrophages assessed as reduction in NFATc1 expression at 10 uM measured over 5 days by Western blot analysis; format: functional, cell-based; how it was run: as §2
BMDM [6] = assay: Effect on NFkappaB expression in M-CSF induced C57BL/6 mouse bone marrow macrophages at 10 uM measured over 5 days by Western blot analysis; format: functional, cell-based
How it was run: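 C57BL/6 BMM were proliferated with M-CSF alone without RANKL and treated at 0.5 or 10 μM. NF-κB expression was followed over time by Western blot.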

BMDM [7] = assay: Suppression of NFATc1 expression in M-CSF induced C57BL/6 mouse bone marrow macrophages at 10 uM measured over 5 days by Western blot analysis; format: functional, cell-based
How it was run: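 C57BL/6 BMM were kept proliferating with M-CSF in the absence of RANKL and treated with compound (0.5 or 10 μM). NFATc1 expression was followed over the culture period by Western blot.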

Mus musculus [8] = assay: Antiosteoporotic activity in ddY mouse model of OVX-induced osteoporosis assessed as increase in femur bone mineral density at 10 mg/kg, po administered once daily via gavage for 4 weeks by microcomputed tomographic analysis; format: functional, organism-based
How it was run: (§3)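 Female ddY mice were ovariectomized. Oral gavage began 1 week after surgery and ran once daily for 28 d. Vehicle was 300 μL PBS containing 0.5% (v/v) DMSO, also given to sham and OVX controls. Mice were then euthanized and femur and tibia fixed for CT imaging. Values are mean ± SD of four mice.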

Mus musculus [9] = assay: Antiosteoporotic activity in ddY mouse model of OVX-induced osteoporosis assessed as increase in ratio of bone volume/trabecular volume in femur bone at 10 mg/kg, po administered once daily via gavage for 4 weeks by microcomputed tomographic analysis; format: functional, organism-based; how it was run: as §3
Mus musculus [10] = assay: Antiosteoporotic activity in ddY mouse model of OVX-induced osteoporosis assessed as increase in cross-sectional thickness in femur bone at 10 mg/kg, po administered once daily via gavage for 4 weeks by microcomputed tomographic analysis; format: functional, organism-based; how it was run: as §3
Mus musculus [11] = assay: Antiosteoporotic activity in ddY mouse model of OVX-induced osteoporosis assessed as increase in trabecular number in femur bone at 10 mg/kg, po administered once daily via gavage for 4 weeks by microcomputed tomographic analysis; format: functional, organism-based; how it was run: as §3
Mus musculus [12] = assay: Antiosteoporotic activity in ddY mouse model of OVX-induced osteoporosis assessed as increase in trabecular thickness in femur bone at 10 mg/kg, po administered once daily via gavage for 4 weeks by microcomputed tomographic analysis; format: functional, organism-based; how it was run: as §3
Mus musculus [13] = assay: Antiosteoporotic activity in ddY mouse model of OVX-induced osteoporosis assessed as reduction in trabecular separation in femur bone at 10 mg/kg, po administered once daily via gavage for 4 weeks by microcomputed tomographic analysis; format: functional, organism-based; how it was run: as §3
Mus musculus [14] = assay: Antiosteoporotic activity in ddY mouse model of OVX-induced osteoporosis assessed as increase in new bone volume in femur bone at 10 mg/kg, po administered once daily via gavage for 4 weeks by microcomputed tomographic analysis; format: functional, organism-based; how it was run: as §3
[15] = Cytotoxicity against mouse RAW264.7 cells after 24 hrs by MTT assay; format: cell-based; conditions: read-out: LD50
How it was run: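 RAW264.7 macrophages (preosteoclast line) were kept in DMEM at 37 °C under 5% CO2 and tested without RANKL. MTT read-out of growth and survival, expressed as LD50.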

HCT-116 = assay: Antiproliferative activity against human HCT116 cells after 24 hrs by MTT assay; format: functional; conditions: HCT-116, 24 h, read-out: LD50 (the source's name)
How it was run: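 Cells were maintained in DMEM at 37 °C under 5% CO2. Growth and survival were estimated by MTT assay, and the value is reported as LD50.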

[16] = Toxicity in ddY mouse model of OVX-induced osteoporosis assessed as increase in body weight at 10 mg/kg, po administered once daily via gavage for 4 weeks measured 5 weeks post OVX-challenge; format: organism-based; conditions: in vivo, 840 h
How it was run: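 Dosing of ddY mice began one week after ovariectomy: compound in 300 μL of 0.5% (v/v) DMSO-containing PBS by gavage once daily for 28 d. OVX and sham controls received vehicle. Body weight was compared with sham control 5 weeks after OVX.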

MC3T3-E1 [17] = assay: Osteo-blastogenic activity in mouse MC3T3-E1 cells assessed as stimulation of ALP activity at 1 uM supplemented with fresh medium every 3 to 4 days and measured after 14 days relative to control; format: functional; how it was run: as §1
[18] = molecular target: Isopentenyl-diphosphate Delta-isomerase 1 (Rattus norvegicus, UniProt O35760); assay: Inhibition of isopentenyl diphosphate isomerase in Sprague-Dawley rat liver S100 fraction preincubated for 10 min followed by MVA addition by HPLC analysis
Sequence of Isopentenyl-diphosphate Delta-isomerase 1 (O35760 whole entry): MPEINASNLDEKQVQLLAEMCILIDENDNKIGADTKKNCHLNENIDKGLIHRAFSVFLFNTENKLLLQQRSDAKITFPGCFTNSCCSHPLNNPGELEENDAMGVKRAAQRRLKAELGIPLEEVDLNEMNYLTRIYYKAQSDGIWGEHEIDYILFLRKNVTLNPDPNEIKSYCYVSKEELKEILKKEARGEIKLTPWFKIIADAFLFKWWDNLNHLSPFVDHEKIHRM

| SMILES | IC50 [1] [µM] | Activity (MC3T3-E1 [2]) [%] | Activity (MC3T3-E1 [3]) [%] | further results |
| --- | --- | --- | --- | --- |
| O=C(/C=C/c1ccc(O)c(O)c1)O[C@@H]1C[C@@](O)(C(=O)O)C[C@@H](O)[C@@H]1O | 48 | 120 | 170 | – |
| COC(=O)c1ccc(O)c(O)c1 [METHYL PROTOCATECHUATE] | 78 | 110 | 100 | – |
| C=CCOc1ccc(/C=C/C(C)=O)cc1O | 18 | 120 | 140 | – |
| O=Cc1ccc(O)c(O)c1 [PROTOCATECHUALDEHYDE] | 15 | 110 | 140 | – |
| NC(=O)/C=C/c1ccc(F)c(O)c1 | 25 | 110 | 120 | – |
| COc1cc(/C=C/C(C)=O)ccc1O [DEHYDROZINGERONE] | 7.5 | 110 | 600 | inhibition (BMDM [4]): Active; inhibition (BMDM [5]): Active; Activity (BMDM [6]): inactive; Activity (BMDM [7]): Active; Activity (Mus musculus [8]): Active; Activity (Mus musculus [9]): Active; Activity (Mus musculus [10]): Active; Activity (Mus musculus [11]): Active; Activity (Mus musculus [12]): Active; Activity (Mus musculus [13]): Active; Activity (Mus musculus [14]): Active; CC50 at 24 h [15]: > 5000 µM; CC50 (HCT-116): 310 µM; Activity [16]: Toxic |
| O=C(O)/C=C/c1ccccc1 [CINNAMIC ACID] | > 100 | 100 | 110 | – |
| CC[C@H](C)[C@H](NC(=O)[C@H](CCC(=O)O)NC(=O)[C@H](CO)NC(=O)[C@@H](NC(=O)[C@@H](N)CO)C(C)C)C(=O)N[C@@H](CCC(N)=O)C(=O)N[C@@H](CC(C)C)C(=O)N[C@@H](CCSC)C(=O)N[C@@H](Cc1cnc[nH]1)C(=O)N[C@@H](CC(N)=O)C(=O)N[C@@H](CC(C)C)C(=O)NCC(=O)N[C@@H](CCCCN)C(=O)N[C@@H](Cc1cnc[nH]1)C(=O)N[C@@H](CC(C)C)C(=O)N[C@@H](CC(N)=O)C(=O)N[C@@H](CO)C(=O)N[C@@H](CCSC)C(=O)N[C@@H](CCC(=O)O)C(=O)N[C@@H](CCCNC(=N)N)C(=O)N[C@H](C(=O)N[C@@H](CCC(=O)O)C(=O)N[C@@H](Cc1c[nH]c2ccccc12)C(=O)N[C@@H](CC(C)C)C(=O)N[C@@H](CCCNC(=N)N)C(=O)N[C@@H](CCCCN)C(=O)N[C@@H](CCCCN)C(=O)N[C@@H](CC(C)C)C(=O)N[C@@H](CCC(N)=O)C(=O)N[C@@H](CC(=O)O)C(=O)N[C@H](C(=O)N[C@@H](Cc1cnc[nH]1)C(=O)N[C@@H](CC(N)=O)C(=O)N[C@@H](Cc1ccccc1)C(=O)O)C(C)C)C(C)C [TERIPARATIDE] | – | – | – | Activity (MC3T3-E1 [17]): 140% |
| NCCCC(O)(P(=O)(O)O)P(=O)(O)O [ALENDRONATE SODIUM] | 3.7 | – | – | Activity (Mus musculus [8]): Active; Activity (Mus musculus [9]): Active; Activity (Mus musculus [10]): Active; Activity (Mus musculus [11]): Active; Activity (Mus musculus [12]): inactive; Activity (Mus musculus [13]): Active; Activity (Mus musculus [14]): Active; IC50 [18]: 1.7 µM |
| O=C(O)Cc1ccc(O)c(O)c1 [3,4-DIHYDROXYPHENYLACETIC ACID] | 75 | 120 | 170 | – |
| CC(=O)/C=C/c1ccc(OCc2ccccc2)c(O)c1 | 19 | 130 | 140 | – |
| Cc1ccc(/C=C/C(N)=O)cc1O | 15 | 110 | 120 | – |
| CC(=O)/C=C/c1ccc(C)c(O)c1 | 5.9 | 100 | 130 | – |
| O=C(/C=C/c1ccc(O)c(O)c1)O[C@@H]1C[C@](O)(C(=O)O)C[C@@H](O)[C@H]1O [CHLOROGENIC ACID] | 86 | 110 | 150 | – |
| CC(=O)/C=C/c1ccc(OC(C)C)c(O)c1 | 24 | 100 | 94 | – |
| CC(=O)/C=C/c1ccc(O)c(F)c1 | 8.3 | 100 | 100 | – |
| O=C(O)c1ccc(O)c(O)c1 [PROTOCATECHUIC ACID] | 89 | 100 | 140 | – |
| O=C(O)Cc1ccccc1 [PHENYLACETIC ACID] | > 100 | 120 | 110 | – |
| CC(=O)/C=C/c1ccc(O)cc1 | 32 | 110 | 150 | – |
| CC(=O)/C=C/c1ccc(F)c(O)c1 | 15 | 100 | 100 | – |
| COC(=O)Cc1ccc(O)c(O)c1 | 80 | 100 | 130 | – |
| O=C(O)/C=C/c1ccc(O)c(O)c1 [CAFFEIC ACID] | 41 | 120 | 130 | – |
